Results reported in article PMC4658283 (Toxicology, 2015).
Counter-ions that a name gives are not always drawn.

How the values were obtained:
Assay type in all cases: in vivo, rat
CYP2B protein = experiment: Western blot analysis of CYP2B protein in liver and cortex microsomes; conditions: liver microsomes; 7 d exposure
[1] = Enantioselective analysis of PCB 95 in tissues; conditions: both experimental groups
[2] = PCB 95 and OH-PCB tissue levels by GC-ECD
Summary of the method: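 Killed 4 h after last injection (~28 h post-PCB). Tissues homogenized with diatomaceous earth and extracted over Florisil. OH-PCBs analysed as methylated derivatives; splitless injection at 280°C; PCB 204 internal standard.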

[3] = both experimental groups dosed with PCB 95

Structure (SMILES)	detection of OH-PCB metabolite in blood and liver [2, 3]	other results
Clc1ccc(Cl)c(-c2c(Cl)ccc(Cl)c2Cl)c1 [PCB 95, 2,2′,3,5′,6-Pentachlorobiphenyl]		hepatic CYP2B protein levels relative to vehicle controls (densitometry, normalized to GAPDH) (CYP2B protein): neither nicotine nor PCB 95 alone changed hepatic CYP2B levels; rank order of tissue EF values for PCB 95 [1]: blood (sample pooled across experimental groups) > liver > muscle (samples pooled within experimental groups) > cortex > adipose
Oc1cc(Cl)c(-c2cc(Cl)ccc2Cl)c(Cl)c1Cl [4-95, 2,2′,3,5′,6-pentachlorobiphenyl-4-ol]	detected	
COc1c(Cl)cc(Cl)c(-c2cc(Cl)ccc2Cl)c1Cl [3-103, 3-Methoxy-2,2′,4,5′,6-pentachlorobiphenyl]	detected	
Oc1cc(Cl)c(Cl)c(-c2cc(Cl)ccc2Cl)c1Cl [5-95, 2,2′,3,5′,6-pentachlorobiphenyl-5-ol]	detected	detection of metabolite in adipose tissue [2, 3]: detected as a minor metabolite
Oc1cc(Cl)c(-c2c(Cl)ccc(Cl)c2Cl)cc1Cl [4′-95]	detected	
COc1c(Cl)c(Cl)c(-c2cc(Cl)ccc2Cl)c(Cl)c1OC [4,5-95, 4,5-dimethoxy-2,2′,3,5′,6-pentachlorobiphenyl]	detected	
CN1CCC[C@H]1c1cccnc1 [Nicotine, (−)-Nicotine hydrogen tartrate salt, reference compound]		effect of nicotine co-exposure on levels of the parent compound PCB 95 in tissues ([2]; nicotine 1 mg/kg/d s.c. 7 d plus PCB 95 6 mg/kg/d p.o., cortex, cerebellum, adipose, blood, liver, muscle): no effect
